Reference: PMC10895701 (Nature structural & molecular biology, 2023)

Experiments:
[1] = tested on: OCT1CS; experiment: 14C-metformin uptake in oocytes expressing OCT1CS; assay type: cell-based
[2] = tested on: WT hOCT1; details: cited from earlier work
[3] = tested on: OCT1CS; experiment: 3H-MPP+ uptake in X. laevis oocytes expressing OCT1CS; assay type: cell-based; details: 30 min uptake
Procedure, shortened: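 Xenopus laevis oocytes injected with 30 ng cRNA, expressed 2–4 days at 17°C. Uptake of 3H-MPP+ (specific radioactivity 0.06 Ci/mmol) over a concentration series, 30 min uptake. Background corrected with water-injected oocytes; radioactivity counted. Kt fitted, reported ± s.e.m.; n=3 biologically independent replicates.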

| Compound | Kt for metformin [1] | Kt for metformin, previous reports [2] [mM] | Michaelis constant for transport (Kt) for MPP+ transport [3] |
| --- | --- | --- | --- |
| CN(C)C(=N)N=C(N)N [metformin] | ~ 3 mM | 1 to 5 |  |
| C[n+]1ccc(-c2ccccc2)cc1 [MPP^+, 1-methyl-4-phenylpyridinium] |  |  | ~ 50 μM |
